# Data as given in PubChem BioAssay.
# Activity calls are given as the source filed them.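 Rule for the calls, unless noted: active = viability at or below 30% in both replicate assays; inconclusive = viability at or below 30% in just one of the two assays; inactive = the rest.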
# What was measured:
# [1] = Her2 expression decrease, cell viability multiplex – SKBR3 breast tumor cells, AlphaScreen, ATP viability, primary screen (AID 461;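 active = Her2 level under about 52% in both replicate screens, with viability over 70% of control, limit read from the data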;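 for Her2 level: lower value means less Her2 protein in the cells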;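 for viability: percent of carrier control wells set as 100% viability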); conditions: SKBR3 Her2 protein level, 18-24 h, measured here: SKBR3 viability, ATP luminescence, at 10 µM
# [2] = molecular target: Receptor tyrosine-protein kinase erbB-2 (Homo sapiens) (UniProt P04626); assay: as above; conditions: 18-24 h, at 10 µM, stronger effect = lower value
# [3] = reduced viability of SK-BR-3 breast cancer cells – cell-based, 24 h, human, pilot screen (AID 572;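 active = viability at or below 10% of carrier control in both of two separate runs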;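 note: compound exposure lasted between 18 and 24 h rather than exactly 24 h; 100% = carrier-treated control wells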); conditions: SK-BR-3 viability, CellTiter-Glo luminescence, at 10 µM, stronger effect = lower value
# [4] = HUVEC growth inhibition – cell-based, human, primary screen (AID 575); conditions: HUVEC proliferation, CellTiter-Glo luminescence, 72 h; at 10 µM; stronger effect = lower value;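 note: 100% = median of untreated cell wells with 0.1% DMSO on each plate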
# Procedure, shortened: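 Test system: primary human umbilical vein endothelial cells; medium: endothelial basal medium with 2% FBS plus growth supplements; dosing: 10 µM compound only; times: 72 h treatment at 37 °C; signal: CTG luminescence; read-out: % viability relative to median vehicle-well signal on each plate; control set: vehicle and MePR control wells; plate: 384-well, collagen-coated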
# [5] = H69AR cell proliferation blockers – human, duplicate replicates, primary screen (AID 580;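 active = viability at or under a set limit in both replicates, limit being median viability minus 3 SD, cut at about 48% in these data, passing the limit was not always enough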;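 note: 100% = mean luminescence of untreated wells and 0% = no signal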); conditions: H69AR lung tumor cells viability, ATP luminescence, 72 h; at 10 µM; stronger effect = lower value
# [6] = MRP1 drug-resistance reversers in H69AR cells – cell-based, doxorubicin co-treatment, pilot screen (AID 601;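 active = viability loss from added drug above about 55%, and viability with drug at most 40%, in both replicates, limit read from the data, passing the limit was not always enough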); conditions: CellTiter-Glo, 72 h, at 10 µM; for differential viability (reversal): stronger effect = higher value
# [7] = yeast transport mutant growth inhibition pilot in 384-well plates, post-Golgi transport modulator project (AID 636; in the data active = inhibition above about 31%); conditions: absorbance 615 nm, about 18 h, stronger effect = higher value
# [8] = growth suppression of yeast trafficking mutant, preliminary HTS, modulators of trafficking downstream of Golgi apparatus project, 1536-format plate, OD 615 nm (AID 637; in the data active = inhibition above about 30%); conditions: yeast transport mutant growth, absorbance 615 nm, 18 h; stronger effect = higher value
# [9] = H69AR cells + 2 uM doxorubicin, measured here: viability with 2 uM doxorubicin, stronger effect = lower value
# [10] = H69AR cells, compound alone cytotoxicity
# Sequence of Receptor tyrosine-protein kinase erbB-2 (Homo sapiens) (P04626 whole entry, looked up): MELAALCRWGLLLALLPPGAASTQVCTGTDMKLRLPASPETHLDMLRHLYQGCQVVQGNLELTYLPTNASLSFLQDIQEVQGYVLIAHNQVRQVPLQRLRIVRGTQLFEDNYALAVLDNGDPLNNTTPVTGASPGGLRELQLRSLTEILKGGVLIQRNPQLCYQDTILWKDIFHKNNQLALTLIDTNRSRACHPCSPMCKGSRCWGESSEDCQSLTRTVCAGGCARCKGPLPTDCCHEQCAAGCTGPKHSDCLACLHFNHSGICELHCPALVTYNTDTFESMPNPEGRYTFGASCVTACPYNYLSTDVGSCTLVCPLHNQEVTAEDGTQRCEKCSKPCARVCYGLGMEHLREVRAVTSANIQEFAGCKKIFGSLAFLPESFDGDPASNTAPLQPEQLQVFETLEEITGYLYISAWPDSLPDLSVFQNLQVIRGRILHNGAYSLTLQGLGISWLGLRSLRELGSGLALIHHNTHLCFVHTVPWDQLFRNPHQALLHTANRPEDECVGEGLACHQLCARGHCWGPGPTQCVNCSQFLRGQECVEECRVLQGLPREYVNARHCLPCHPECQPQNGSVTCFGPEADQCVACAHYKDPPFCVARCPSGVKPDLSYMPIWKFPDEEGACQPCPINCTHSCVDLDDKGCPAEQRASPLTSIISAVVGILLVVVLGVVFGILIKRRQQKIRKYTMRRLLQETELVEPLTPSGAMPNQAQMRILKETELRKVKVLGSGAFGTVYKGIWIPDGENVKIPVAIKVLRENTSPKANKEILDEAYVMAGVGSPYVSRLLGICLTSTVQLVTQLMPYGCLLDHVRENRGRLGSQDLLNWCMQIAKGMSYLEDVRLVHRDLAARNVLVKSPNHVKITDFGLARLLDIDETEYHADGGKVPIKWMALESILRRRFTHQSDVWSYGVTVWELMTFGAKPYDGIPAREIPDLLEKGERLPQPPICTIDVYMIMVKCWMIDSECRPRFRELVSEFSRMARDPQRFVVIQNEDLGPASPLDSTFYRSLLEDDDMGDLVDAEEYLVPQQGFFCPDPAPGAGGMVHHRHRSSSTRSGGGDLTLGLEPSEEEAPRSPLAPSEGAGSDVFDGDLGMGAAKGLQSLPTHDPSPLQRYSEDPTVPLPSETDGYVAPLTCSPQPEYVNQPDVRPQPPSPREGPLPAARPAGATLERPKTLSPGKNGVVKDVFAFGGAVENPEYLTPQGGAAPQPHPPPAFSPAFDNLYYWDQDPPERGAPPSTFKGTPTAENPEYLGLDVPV
SMILES,viability [1] [%],Her2 level [2],viability [3],viability [4],viability [5],differential viability (reversal) ([6]; H69AR cells + 2 uM doxorubicin),"viability [6, 9] [%]","viability [6, 10] [%]",inhibition [7],inhibition [8]
COc1ccccc1N1CCN(C(=O)C2CCCO2)CC1 (stereo not given),98.5,92.5% (inactive),98.5% (inactive),90% (inactive),97.5% (inactive),-0.265% (inactive),97.8,97.5,-1.69% (inactive),1.8% (inactive)
Cc1ccc(NCC(O)C(O)C(O)CO)cc1C (stereo not given),113,104% (inactive),113% (inactive),93.4% (inactive),94.3% (inactive),-2.34% (inactive),96.6,94.3,-6.93% (inactive),-8.1% (inactive)
COC(=O)c1[nH]c2cccc(C)c2c1NC(=O)CN1CCCc2ccccc21,77.5,92% (inactive),77.5% (inactive),67.1% (inactive),78.8% (inactive),2.1% (inactive),76.7,78.8,-1.47% (inactive),2.79% (inactive)
CCOC(=O)c1sc(C)c2c(=O)n(CC)nnc12,94,111% (inactive),94% (inactive),98.3% (inactive),103% (inactive),1.48% (inactive),102,103,-4% (inactive),-9.52% (inactive)
O=c1c2c3c(sc2nc2sc(C4CC4)nn12)CCCC3,110,92.5% (inactive),110% (inactive),82.7% (inactive),79.7% (inactive),-7.56% (inactive),87.2,79.7,-0.39% (inactive),20.7% (inactive)
CCOC(=O)c1cnc(-n2cc(C)cn2)nc1Nc1ccccc1OC,92.5,94% (inactive),92.5% (inactive),80.8% (inactive),60.8% (inactive),-8.94% (inactive),69.8,60.8,-4.55% (inactive),-4.13% (inactive)
CC(=O)c1cccc(NC(=O)N2C3CCC2CC(O)(c2cccnc2)C3)c1 (stereo not given),102,98.5% (inactive),102% (inactive),100% (inactive),106% (inactive),9.59% (inactive),96.7,106,0.41% (inactive),-5.83% (inactive)
COc1ccccc1OCC(=O)N1CCNC1=O,90,96.5% (inactive),90% (inactive),84% (inactive),102% (inactive),12.2% (inactive),90,102,-1.73% (inactive),-0.98% (inactive)
CC1Cc2nc(SCC(=O)Nc3ccccc3F)n(C)c(=O)c2S1 (stereo not given),104,89.5% (inactive),104% (inactive),92.4% (inactive),93.5% (inactive),-0.345% (inactive),93.8,93.5,-7.95% (inactive),4.29% (inactive)
COc1ccccc1NC(=O)C(O)C(O)C(=O)Nc1ccccc1OC (stereo not given),111,104% (inactive),111% (inactive),116% (inactive),96.1% (inactive),4.04% (inactive),92.1,96.1,-7.43% (inactive),-2.83% (inactive)
CC(C)(C)NC(=O)C(c1ccco1)N(C(=O)Cn1nnc(-c2ccc(F)cc2)n1)c1ccccc1F (stereo not given),99,84% (inactive),99% (inactive),96% (inactive),99.3% (inactive),-11% (inactive),110,99.3,-5.54% (inactive),21.8% (inactive)
COC(=O)C1=C(C)OC(N)=C(C#N)C1c1ccccc1 (stereo not given),94.5,77% (inactive),94.5% (inactive),102% (inactive),94% (inactive),12.1% (inactive),82,94,-1.18% (inactive),-9.82% (inactive)
CCC(=O)Nc1ccc(F)c(Cl)c1,108,99% (inactive),108% (inactive),97.9% (inactive),94.7% (inactive),3.67% (inactive),91.1,94.7,-6.53% (inactive),3.71% (inactive)
CSCCC(NC(=O)c1ccco1)C(=O)OC(C)C(=O)NC(=O)NC1CCCCC1 (stereo not given),88,99% (inactive),88% (inactive),96.1% (inactive),111% (inactive),16.1% (inactive),95,111,-3.9% (inactive),8.52% (inactive)
CCOC(=O)CSc1nc2c(c(-c3ccc(C)o3)c1C#N)CCCC2,89.5,88.5% (inactive),89.5% (inactive),65.8% (inactive),73.8% (inactive),6.76% (inactive),67,73.8,0.26% (inactive),-2.46% (inactive)
Cc1nc(SCc2ccc(Br)cc2)[nH]c(=O)c1C,83.5,85.5% (inactive),83.5% (inactive),60.7% (inactive),92.1% (inactive),9.71% (inactive),82.4,92.1,-5.14% (inactive),0.82% (inactive)
CC1=C(C(=O)N2CCCCC2)C2(CCC(C)CC2)OC1=O (stereo not given),90,102% (inactive),90% (inactive),109% (inactive),94.2% (inactive),12.9% (inactive),81.3,94.2,-5.87% (inactive),-3.61% (inactive)
COC(=O)C1CCN(C(=O)NC(C)(C)C)CC1,110,83% (inactive),110% (inactive),104% (inactive),105% (inactive),17.2% (inactive),87.3,105,-5.27% (inactive),8.73% (inactive)
COc1ccc(OC)c(NC(=O)CCN2CCC(C)CC2)c1,112,120% (inactive),112% (inactive),78.3% (inactive),92.4% (inactive),-0.63% (inactive),93.1,92.4,4.86% (inactive),22.4% (inactive)
Cc1nnc(SCC(=O)N2CCC(C(=O)Nc3nccs3)CC2)n1Cc1ccccc1,91.5,80% (inactive),91.5% (inactive),96.2% (inactive),91.5% (inactive),5.37% (inactive),86.1,91.5,-3.87% (inactive),0.33% (inactive)
CC1=C(C(=O)NC2CCCC(C)C2C)C2(CCCCC2)OC1=O (stereo not given),118,100% (inactive),118% (inactive),97.6% (inactive),95.8% (inactive),8.08% (inactive),87.7,95.8,-0.27% (inactive),3.67% (inactive)
CCC1CCCCN1S(=O)(=O)c1ccc(C(=O)Nc2nnc(-c3cccs3)o2)cc1 (stereo not given),79.5,91.5% (inactive),79.5% (inactive),3.2% (active),16.7% (active),-28.1% (inactive),44.9,16.7,-8.68% (inactive),9.64% (inactive)
CN(C(=O)c1ccno1)c1nnc(-c2cnccn2)s1,107,102% (inactive),107% (inactive),108% (inactive),103% (inactive),6.98% (inactive),95.9,103,-6.22% (inactive),1.83% (inactive)
Cn1nnnc1SCC(=O)N1CCN(c2cccc(Cl)c2)CC1,108,89% (inactive),108% (inactive),97.2% (inactive),85.6% (inactive),8.05% (inactive),77.5,85.6,-1.43% (inactive),-1.11% (inactive)
CCOC(=O)C1=C(O)C(=O)N(c2ccc(S(N)(=O)=O)cc2)C1c1ccccc1 (stereo not given),97.5,110% (inactive),97.5% (inactive),96.7% (inactive),96.7% (inactive),1.46% (inactive),95.2,96.7,-6.53% (inactive),-6.23% (inactive)
CCCCCOC(=O)CSc1nnc(-c2cc(OC)c(OC)c(OC)c2)o1,84.5,69.5% (inactive),84.5% (inactive),104% (inactive),104% (inactive),10.6% (inactive),93.2,104,-5% (inactive),-6.5% (inactive)
CCOc1ccc(-c2nnn(CC(=O)N3CCN(c4ccc(F)cc4)CC3)n2)cc1OCC,111,102% (inactive),111% (inactive),76% (inactive),81.9% (inactive),-10.1% (inactive),92,81.9,-2.93% (inactive),-0.33% (inactive)
COC(=O)c1ccccc1NC(=O)c1ccc(COc2ccccc2)o1,71.5,106% (inactive),71.5% (inactive),94.6% (inactive),98.3% (inactive),0.68% (inactive),97.6,98.3,-6.13% (inactive),-4.1% (inactive)
